# Results reported in ChEMBL document CHEMBL5724801, “EUbOPEN Chemogenomics Library - Multiplex” (2024).
# “And” between values parts separate entries of the source, which are not always exact repeats. Identical values can stand only once.
# Key:
# Assay type in all cases: toxicity, cell-based
# Fibroblast = test: Multiplex assay against human fibroblast
# Outline: (§1)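 At seeding, live cells were stained with Hoechst33342, BioTracker Green Microtubule Cytoskeleton Dye, MitoTracker Red and Annexin V Alexa Fluor 680. After compound addition they were imaged on a CQ1 microscope at 37°C and 5% CO2, and CellPathfinder machine-learning gating sorted them into Hoechst high-intensity objects or normal cells, with normal cells further split into healthy, pyknosed or fragmented nuclei and pyknosed cells into mitotic or apoptotic. Tubulin, mitochondrial-mass and membrane-permeability phenotypes are given as per cents of cells with healthy nuclei.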
# U2OS = test: Multiplex assay against U2OS; conditions: human; outline: as §1
# HEK-293T = test: Multiplex assay against HEK293T; conditions: human; outline: as §1
# [1] = 12 h, 1 µM, compound concentration 1 uM
# [2] = 12 h, 10 µM, compound concentration 10 uM
# [3] = 24 h, 1 µM, compound concentration 1 uM
# [4] = 24 h, 10 µM, compound concentration 10 uM
# [5] = 48 h, 1 µM, compound concentration 1 uM
# [6] = 48 h, 10 µM, compound concentration 10 uM
structure (smiles),measurement,setting,value
Cc1sc2c(c1C)C(c1ccc(Cl)cc1)=N[C@@H](CC(=O)NCCCCCCCCNC(=O)COc1cccc3c1C(=O)N(C1CCC(=O)NC1=O)C3=O)c1nnc(C)n1-2 (stereo not given in full),Population Apoptotic (%),Fibroblast; [1],57% and 42%
same,Population Healthy Nuclei (%),Fibroblast; [1],72% and 34%
same,Population Hoechst High Intensity Objects (%),Fibroblast; [1],3% and 6%
same,Population Mitotic Cells (%),Fibroblast; [1],42% and 57%
same,Population Normal (%),Fibroblast; [1],96% and 93%
same,Population Pyknosed Nuclei (%),Fibroblast; [1],16% and 31%
same,Population Tubulin-Different-Phenotype (%),Fibroblast; [1],25% and 66%
same,Total Cell Count,Fibroblast; [1],118 and 94
same,Population Apoptotic (%),Fibroblast; [2],54% and 44%
same,Population Fragmented Nuclei (%),Fibroblast; [2],13% and 27%
same,Population Healthy Nuclei (%),Fibroblast; [2],56% and 27%
same,Population Hoechst High Intensity Objects (%),Fibroblast; [2],11% and 17%
same,Population Membrane Permeable-Phenotype (%),Fibroblast; [2],1% and 7%
same,Population Mitochondria Different-Phenotype (%),Fibroblast; [2],19% and 26%
same,Population Mitotic Cells (%),Fibroblast; [2],45% and 55%
same,Population Normal (%),Fibroblast; [2],88% and 82%
same,Population Pyknosed Nuclei (%),Fibroblast; [2],30% and 45%
same,Population Tubulin-Different-Phenotype (%),Fibroblast; [2],50% and 69%
same,Total Cell Count,Fibroblast; [2],171 and 115
same,Population Apoptotic (%),Fibroblast; [3],56% and 65%
same,Population Fragmented Nuclei (%),Fibroblast; [3],20% and 41%
same,Population Healthy Nuclei (%),Fibroblast; [3],53% and 32%
same,Population Hoechst High Intensity Objects (%),Fibroblast; [3],10% and 3%
same,Population Mitotic Cells (%),Fibroblast; [3],44% and 35%
same,Population Normal (%),Fibroblast; [3],89% and 96%
same,Population Pyknosed Nuclei (%),Fibroblast; [3],26% and 25%
same,Population Tubulin-Different-Phenotype (%),Fibroblast; [3],25% and 72%
same,Total Cell Count,Fibroblast; [3],107 and 80
same,Population Apoptotic (%),Fibroblast; [4],67% and 44%
same,Population Fragmented Nuclei (%),Fibroblast; [4],20% and 25%
same,Population Healthy Nuclei (%),Fibroblast; [4],38% and 32%
same,Population Hoechst High Intensity Objects (%),Fibroblast; [4],13% and 12%
same,Population Mitochondria Different-Phenotype (%),Fibroblast; [4],9% and 20%
same,Population Mitotic Cells (%),Fibroblast; [4],32% and 55%
same,Population Normal (%),Fibroblast; [4],86% and 87%
same,Population Pyknosed Nuclei (%),Fibroblast; [4],41% and 42%
same,Population Tubulin-Different-Phenotype (%),Fibroblast; [4],47% and 68%
same,Total Cell Count,Fibroblast; [4],154 and 103
same,Population Apoptotic (%),Fibroblast; [5],88% and 93%
same,Population Fragmented Nuclei (%),Fibroblast; [5],41% and 42%
same,Population Healthy Nuclei (%),Fibroblast; [5],24% and 37%
same,Population Mitochondria Different-Phenotype (%),Fibroblast; [5],0% and 20%
same,Population Mitotic Cells (%),Fibroblast; [5],12% and 6%
same,Population Normal (%),Fibroblast; [5],72% and 91%
same,Population Pyknosed Nuclei (%),Fibroblast; [5],33% and 20%
same,Population Tubulin-Different-Phenotype (%),Fibroblast; [5],33% and 82%
same,Total Cell Count,Fibroblast; [5],102 and 85
same,Population Apoptotic (%),Fibroblast; [6],86% and 57%
same,Population Fragmented Nuclei (%),Fibroblast; [6],40% and 38%
same,Population Healthy Nuclei (%),Fibroblast; [6],20% and 38%
same,Population Hoechst High Intensity Objects (%),Fibroblast; [6],38% and 15%
same,Population Membrane Permeable-Phenotype (%),Fibroblast; [6],5% and 14%
same,Population Mitochondria Different-Phenotype (%),Fibroblast; [6],10% and 14%
same,Population Normal (%),Fibroblast; [6],61% and 84%
same,Population Pyknosed Nuclei (%),Fibroblast; [6],38% and 23%
same,Population Tubulin-Different-Phenotype (%),Fibroblast; [6],55% and 80%
same,Total Cell Count,Fibroblast; [6],156 and 108
same,Population Apoptotic (%),U2OS; [1],93% and 87%
same,Population Healthy Nuclei (%),U2OS; [1],49% and 80%
same,Population Hoechst High Intensity Objects (%),U2OS; [1],11% and 0%
same,Population Membrane Permeable-Phenotype (%),U2OS; [1],9% and 5%
same,Population Mitochondria Different-Phenotype (%),U2OS; [1],4% and 1%
same,Population Mitotic Cells (%),U2OS; [1],6% and 12%
same,Population Normal (%),U2OS; [1],88% and 99%
same,Population Pyknosed Nuclei (%),U2OS; [1],6% and 5%
same,Population Tubulin-Different-Phenotype (%),U2OS; [1],5% and 3%
same,Total Cell Count,U2OS; [1],269 and 136
same,Population Apoptotic (%),U2OS; [2],86% and 100%
same,Population Fragmented Nuclei (%),U2OS; [2],31% and 19%
same,Population Healthy Nuclei (%),U2OS; [2],55% and 75%
same,Population Hoechst High Intensity Objects (%),U2OS; [2],5% and 0%
same,Population Mitochondria Different-Phenotype (%),U2OS; [2],4% and 12%
same,Population Mitotic Cells (%),U2OS; [2],13% and 0%
same,Population Normal (%),U2OS; [2],94% and 99%
same,Population Pyknosed Nuclei (%),U2OS; [2],13% and 4%
same,Population Tubulin-Different-Phenotype (%),U2OS; [2],0% and 12%
same,Total Cell Count,U2OS; [2],233 and 117
same,Population Apoptotic (%),U2OS; [3],100% and 92%
same,Population Healthy Nuclei (%),U2OS; [3],51% and 80%
same,Population Hoechst High Intensity Objects (%),U2OS; [3],11% and 2%
same,Population Membrane Permeable-Phenotype (%),U2OS; [3],8% and 5%
same,Population Mitochondria Different-Phenotype (%),U2OS; [3],3% and 2%
same,Population Mitotic Cells (%),U2OS; [3],0% and 7%
same,Population Normal (%),U2OS; [3],88% and 97%
same,Population Pyknosed Nuclei (%),U2OS; [3],6% and 7%
same,Population Tubulin-Different-Phenotype (%),U2OS; [3],5% and 4%
same,Total Cell Count,U2OS; [3],297 and 174
same,Population Apoptotic (%),U2OS; [4],100%
same,Population Fragmented Nuclei (%),U2OS; [4],34% and 27%
same,Population Healthy Nuclei (%),U2OS; [4],53% and 65%
same,Population Hoechst High Intensity Objects (%),U2OS; [4],8% and 0%
same,Population Mitochondria Different-Phenotype (%),U2OS; [4],5% and 9%
same,Population Mitotic Cells (%),U2OS; [4],0%
same,Population Normal (%),U2OS; [4],91% and 99%
same,Population Pyknosed Nuclei (%),U2OS; [4],12% and 7%
same,Total Cell Count,U2OS; [4],245 and 130
same,Population Apoptotic (%),U2OS; [5],91% and 90%
same,Population Fragmented Nuclei (%),U2OS; [5],35% and 12%
same,Population Healthy Nuclei (%),U2OS; [5],53% and 79%
same,Population Hoechst High Intensity Objects (%),U2OS; [5],10% and 1%
same,Population Membrane Permeable-Phenotype (%),U2OS; [5],6% and 4%
same,Population Mitochondria Different-Phenotype (%),U2OS; [5],1%
same,Population Mitotic Cells (%),U2OS; [5],8% and 9%
same,Population Normal (%),U2OS; [5],89% and 98%
same,Population Pyknosed Nuclei (%),U2OS; [5],10% and 7%
same,Population Tubulin-Different-Phenotype (%),U2OS; [5],2% and 1%
same,Total Cell Count,U2OS; [5],353 and 270
same,Population Apoptotic (%),U2OS; [6],100%
same,Population Fragmented Nuclei (%),U2OS; [6],36% and 25%
same,Population Healthy Nuclei (%),U2OS; [6],51% and 70%
same,Population Hoechst High Intensity Objects (%),U2OS; [6],7% and 2%
same,Population Membrane Permeable-Phenotype (%),U2OS; [6],9% and 10%
same,Population Mitochondria Different-Phenotype (%),U2OS; [6],4%
same,Population Mitotic Cells (%),U2OS; [6],0%
same,Population Normal (%),U2OS; [6],92% and 97%
same,Population Pyknosed Nuclei (%),U2OS; [6],12% and 4%
same,Population Tubulin-Different-Phenotype (%),U2OS; [6],4% and 7%
same,Total Cell Count,U2OS; [6],289 and 179
same,Population Apoptotic (%),HEK-293T; [1],66% and 62%
same,Population Fragmented Nuclei (%),HEK-293T; [1],5% and 6%
same,Population Healthy Nuclei (%),HEK-293T; [1],55% and 69%
same,Population Membrane Permeable-Phenotype (%),HEK-293T; [1],0%
same,Population Mitochondria Different-Phenotype (%),HEK-293T; [1],73% and 91%
same,Population Mitotic Cells (%),HEK-293T; [1],33% and 37%
same,Population Normal (%),HEK-293T; [1],90% and 69%
same,Population Pyknosed Nuclei (%),HEK-293T; [1],39% and 24%
same,Population Tubulin-Different-Phenotype (%),HEK-293T; [1],49% and 59%
same,Total Cell Count,HEK-293T; [1],175 and 205
same,Population Apoptotic (%),HEK-293T; [2],60% and 53%
same,Population Fragmented Nuclei (%),HEK-293T; [2],9% and 8%
same,Population Healthy Nuclei (%),HEK-293T; [2],67% and 66%
same,Population Hoechst High Intensity Objects (%),HEK-293T; [2],14% and 37%
same,Population Membrane Permeable-Phenotype (%),HEK-293T; [2],0%
same,Population Mitochondria Different-Phenotype (%),HEK-293T; [2],75% and 87%
same,Population Mitotic Cells (%),HEK-293T; [2],39% and 46%
same,Population Normal (%),HEK-293T; [2],85% and 62%
same,Population Pyknosed Nuclei (%),HEK-293T; [2],23% and 24%
same,Population Tubulin-Different-Phenotype (%),HEK-293T; [2],23% and 39%
same,Total Cell Count,HEK-293T; [2],363 and 315
same,Population Apoptotic (%),HEK-293T; [3],51% and 67%
same,Population Fragmented Nuclei (%),HEK-293T; [3],7% and 6%
same,Population Healthy Nuclei (%),HEK-293T; [3],61% and 70%
same,Population Membrane Permeable-Phenotype (%),HEK-293T; [3],0%
same,Population Mitochondria Different-Phenotype (%),HEK-293T; [3],58% and 83%
same,Population Mitotic Cells (%),HEK-293T; [3],48% and 32%
same,Population Normal (%),HEK-293T; [3],93% and 69%
same,Population Pyknosed Nuclei (%),HEK-293T; [3],31% and 23%
same,Population Tubulin-Different-Phenotype (%),HEK-293T; [3],22% and 31%
same,Total Cell Count,HEK-293T; [3],261 and 231
same,Population Apoptotic (%),HEK-293T; [4],52% and 57%
same,Population Fragmented Nuclei (%),HEK-293T; [4],11% and 9%
same,Population Healthy Nuclei (%),HEK-293T; [4],64% and 60%
same,Population Membrane Permeable-Phenotype (%),HEK-293T; [4],0%
same,Population Mitochondria Different-Phenotype (%),HEK-293T; [4],64% and 86%
same,Population Mitotic Cells (%),HEK-293T; [4],47% and 42%
same,Population Normal (%),HEK-293T; [4],87% and 60%
same,Population Pyknosed Nuclei (%),HEK-293T; [4],24% and 30%
same,Population Tubulin-Different-Phenotype (%),HEK-293T; [4],19%
same,Total Cell Count,HEK-293T; [4],397 and 346
same,Population Apoptotic (%),HEK-293T; [5],55% and 67%
same,Population Fragmented Nuclei (%),HEK-293T; [5],7% and 9%
same,Population Healthy Nuclei (%),HEK-293T; [5],58% and 65%
same,Population Membrane Permeable-Phenotype (%),HEK-293T; [5],0%
same,Population Mitochondria Different-Phenotype (%),HEK-293T; [5],56% and 78%
same,Population Mitotic Cells (%),HEK-293T; [5],44% and 32%
same,Population Normal (%),HEK-293T; [5],97% and 84%
same,Population Pyknosed Nuclei (%),HEK-293T; [5],33% and 25%
same,Population Tubulin-Different-Phenotype (%),HEK-293T; [5],30% and 42%
same,Total Cell Count,HEK-293T; [5],284 and 289
same,Population Apoptotic (%),HEK-293T; [6],48% and 65%
same,Population Fragmented Nuclei (%),HEK-293T; [6],9% and 15%
same,Population Healthy Nuclei (%),HEK-293T; [6],55% and 52%
same,Population Hoechst High Intensity Objects (%),HEK-293T; [6],14% and 31%
same,Population Membrane Permeable-Phenotype (%),HEK-293T; [6],0%
same,Population Mitochondria Different-Phenotype (%),HEK-293T; [6],51% and 76%
same,Population Mitotic Cells (%),HEK-293T; [6],51% and 34%
same,Population Normal (%),HEK-293T; [6],85% and 69%
same,Population Pyknosed Nuclei (%),HEK-293T; [6],35% and 31%
same,Population Tubulin-Different-Phenotype (%),HEK-293T; [6],17% and 31%
same,Total Cell Count,HEK-293T; [6],403 and 300
